# Compounds with a hit are over-represented: about 1.8% of the library has one in this group of screens.
# AI-2 QS mod – modulates the Vibrio harveyi AI-2 quorum sensing system | Vibrio harveyi JMH597 AI-2 luminescence/OD600 ratio, 9 h; stronger effect = lower value; strain lacks LuxN and CqsS sensors; 0 = neutral-control median | activity change, % at 7.5 µM | hit rate 0.4% among 300,000; in the data active means activity change below about -75%, passing the limit was not always enough; inconclusive means no clear call, values can overlap the other calls;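 further: luminescence divided by OD600 gain over 9 h not by final OD600 alone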
# MC4R antagonist – antagonists of human melanocortin 4 receptor (MC4R); P32245; MC4R-expressing cells, MTII-stimulated cAMP, LANCE TR-FRET; inhibition, % at 6.5 µM; hit rate 0.48% among 360,000; AID 540295;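 active means inhibition above its plate's cutoff, the mean of tested wells on that plate plus 3 SD, cut at about 29% in these data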;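 further: 0% = Melanotan II alone and 100% = Melanotan II plus saturating MCL0020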
# Target sequence (P32245 whole entry, looked up): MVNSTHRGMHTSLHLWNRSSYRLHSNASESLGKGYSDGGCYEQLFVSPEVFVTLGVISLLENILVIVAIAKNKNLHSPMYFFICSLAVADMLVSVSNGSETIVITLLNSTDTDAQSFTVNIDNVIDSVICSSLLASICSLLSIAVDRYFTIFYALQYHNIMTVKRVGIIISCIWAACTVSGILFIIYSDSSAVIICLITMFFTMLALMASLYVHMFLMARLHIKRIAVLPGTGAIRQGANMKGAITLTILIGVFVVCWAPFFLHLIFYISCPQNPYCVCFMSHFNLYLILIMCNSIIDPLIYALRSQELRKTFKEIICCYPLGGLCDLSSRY
#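 Material – human MC4R-expressing U2OS cells · Repeats – no replicates · Detection – TR-FRET with Eu-cAMP and labeled anti-cAMP, 671 nm · Times – compound 30 min, challenge 1 h, detection 1 h · Compound – single nominal compound dose of 6.5 µM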
# NTR1 ag – activates human neurotensin receptor 1; activation, % at 20 µM; NTR1-U2OS beta-arrestin-GFP spot imaging, agonist mode; AID 493036; hit rate 0.17% among 330,000; P30989;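 active means activation at or above 40% of the spot to cytoplasm intensity ratio, with at least 20 cells analyzed; inconclusive means wells under 20 cells, flagged as cytotoxic or low count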;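 further: 0% = DMSO without peptide and 100% = 100 nM NTR1 peptide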
# MC4R barr agon – human MC4R agonism via beta-arrestin; hit rate 0.98% among 360,000; U2OS MC4R beta-arrestin complementation, luminescence; percent of melanotan II response, DMSO zero; P32245; activation, % at 8.9 µM; AID 540308;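 active means activation above a per-plate cutoff, the mean activation of sample wells on that plate plus 3 SD, cut at about 8% in these data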
# NTR1 ag conf – NTR1 (human) agonism, confirmed. shares compounds with NTR1 ag. NTR1-U2OS beta-arrestin-GFP translocation imaging. activation, % at 20 µM. hit rate 38% among 480. AID 504550;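 active means mean activation at 20 µM of at least 40%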;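 further: 0% = DMSO without peptide and 100% = 100 nM NTR1 peptide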
# Numbers without * were called inactive; ? = inconclusive; . = no result shown.
SMILES,AI-2 QS mod,MC4R antagonist,NTR1 ag,MC4R barr agon,NTR1 ag conf
CC1(c2ccccc2)NC(=O)N(CC#N)C1=O (stereo not given),10.3,9.5,-0.2,-3.1,.
CCOc1cc(/C=C2/C(=O)ON=C2C)ccc1OCc1ccccc1,31.9,.,47.9*,.,53.8*
Cc1ccc(Cn2ccsc2=NC(=O)COC(=O)c2ccc(NC(=O)CC#N)cc2)cc1,19.2,5.2,1.0,-2.4,.
FC(F)(F)c1nc(-c2cccs2)ncc1-c1nnnn1-c1ccc(Cl)cc1,11.9,1.5,56.8*,1.0,20.2
COc1ccc(NC(=O)CCC(=O)N2CCC(c3ccccc3)=N2)cc1S(=O)(=O)N1CCCCC1,.,3.9,.,-0.5,.
CNC(=O)c1cccc(NC(=O)c2cc(-c3ccccc3)nc3c2cnn3C(C)C)c1,.,1.2,55.0*,-1.6,33.3
CCc1ccc(S(=O)(=O)/N=C2\C=C(Nc3ccc(O)cc3)C(=O)c3ccccc32)cc1,-1.5,-24.5,44.9*,1.4,20.6
COc1ccc(CCNC(=O)COC(=O)CSc2ccc([N+](=O)[O-])cc2)cc1OC,.,8.8,-2.3,0.9,.
COC(=O)COc1ccc(/C=N/NC(=O)CN(c2ccccc2OC)S(=O)(=O)c2ccccc2)cc1,22.9,7.7,74.6*,-2.2,75.6*
CCOC(=O)c1c(C)n(C)c2ccc(OCC(O)Cn3nc(C)c(Br)c3C)cc12 (stereo not given),33.9,4.1,40.9*,-1.6,11.1
CC1(Oc2cnc(Cl)c3ccccc23)CCN(Cc2ccc(-c3ccccn3)cc2)C1 (stereo not given),.,0.9,.,-0.1,.
COc1ccccc1CNC(=O)c1ccc(-c2ccccc2C(F)(F)F)o1,6.9,11.1,0.4,-0.9,.
O=C(c1ccco1)N1CCN(C2CN(Cc3ccc([N+](=O)[O-])cc3)S(=O)(=O)C2)CC1 (stereo not given),.,-0.5,.,-0.5,.
Cc1cc(NC(=O)CCC(=O)N(c2ccccc2)C(C)C(=O)NC2CCCC2)no1 (stereo not given),12.1,2.9,-0.8,-0.1,.
CC(=O)Nc1nn(CC(C)C)c2nc3ccc(C)cc3cc12,.,-8.6,.,-1.2,.
CN(C)S(=O)(=O)c1ccc(NC(=O)c2c(F)cccc2Cl)cc1,-61.9,-0.4,49.3*,-1.1,-5.1
Cc1ccc(OCC(=O)N/N=C\c2cn(Cc3ccccc3)c3ccccc23)cc1C,17.5,13.4,40.6*,-0.2,5.1
O=C(/C=C/c1cccnc1)c1ccc(F)c(F)c1,22.2,12.2,60.7*,0.3,69.5*
CCOc1ccccc1NC(=O)c1csc(C)c1C,25.6,1.1,1.0,-2.0,.
O=C(O)c1ccc(OS(=O)(=O)c2ccc(Cl)s2)c(Cl)c1,.,2.7,0.1,-2.9,.
Cn1c2ccccc2c(=O)c2c(=O)n(Cc3ccco3)c(-c3ccc(C(C)(C)C)cc3)nc21,13.2,.,40.5*,.,18.9
CCOC(=O)c1ccc(NC(=O)CCc2ccc(CC)o2)cc1,-14.2,13.6,1.9,-0.1,.
COC(=O)c1ccc2c(=O)n(CCCCCC(=O)N3CCN(c4ccccc4)CC3)c(=O)[nH]c2c1,24.5,2.6,46.6*,0.0,64.2*
O=C(O)C1=CC[C@@H](c2ccc(Cl)cc2)N(S(=O)(=O)c2ccc(Cl)cc2)[C@H]1c1cccc(Cl)c1,.,10.0,56.4*,1.9,9.2
CCOc1cccc2sc(N(CCCN(C)C)C(=O)c3ccc(S(=O)(=O)N(C)Cc4ccccc4)cc3)nc12,-5.9,13.1,35.2,7.8,.
SMILES,AI-2 QS mod,MC4R antagonist,NTR1 ag,MC4R barr agon,NTR1 ag conf
C[C@H](CO)N1C[C@H](C)[C@@H](CN(C)S(=O)(=O)c2cccs2)Oc2c(NC(=O)C3CC3)cccc2C1=O,.,1.5,-0.6,-2.1,.
CCCCCCCCn1c2c(c(=N)c3ccccc31)CCC2,15.0,-3.9,60.9*,7.4,50.4*
NC(=S)Nc1cccc(Cl)c1,1.6,7.1,-0.9,-1.6,.
CSc1ccc(CN(C)C(=O)CNC(=O)c2ccc3c(c2)OCO3)cc1,3.6,3.6,0.6,-3.9,.
COc1ccc(NC(=S)NC(=O)C2CCC2)cc1,-0.6,7.5,-1.8,-3.1,.
Cc1ccc(OCCC(=O)OCC(=O)NC(=O)c2ccccc2)cc1,11.4,10.8,-1.2,-0.5,.
Cc1ccnc(Nc2nc(-c3ccc(F)cc3)cs2)c1,.,-2.5,48.7*,1.3,3.2
COc1ccc(C2=NS(=O)(=O)N(C)C(C(=O)N(C)Cc3ccccc3)=C2)cc1OC,0.2,23.6,0.3,-0.1,.
N=c1c(C(=O)NCc2ccc(F)cc2)cc2c(=O)n3ccccc3nc2n1Cc1ccco1,32.0,-38.4,41.3*,-2.6,22.1
Oc1cccc(-c2nc3c4c(ncn3n2)-c2ccccc2CC42CCCC2)c1,-6.6,17.4,43.5*,-0.4,33.9
Oc1ccc(-c2cc(-c3ccc(O)cc3)nc(-c3ccccc3)n2)cc1,19.5,-0.6,52.5*,1.2,57.3*
CCCCCCNC(=O)CCc1nc2cccnc2n1Cc1ccc(OC)cc1,1.9,8.2,-0.5,-1.4,.
C=C(C)COc1ccc(-c2[nH]ncc2-c2ccc(Br)cc2)c(O)c1,54.9,-24.2,40.9*,4.3,9.0
COc1cc(NC(=O)c2c(F)c(F)c(OC)c(F)c2F)ccc1NC(=O)c1cccs1,8.1,6.7,2.3,0.3,.
COc1ccc2c(c1)c(CC(=O)Nc1cc(C)ccc1C)c(C)n2C(=O)c1ccc(Cl)cc1,2.9,3.4,0.4,-1.6,.
CCOC(=O)c1ccc(NC(=O)C2CCCN(S(=O)(=O)c3ccc(F)cc3)C2)cc1 (stereo not given),20.3,-4.0,53.4*,-0.8,22.2
COc1cc(C(=O)Oc2cccc(Nc3ncnc4ccccc34)c2)cc(OC)c1OC,11.9,5.5,43.7*,3.7,31.1
CCOC(=O)N1CCN(c2ncnc3c2[nH]c2ccc(F)cc23)CC1,1.7,12.2,2.6,-2.5,.
OC(CNCCc1ccc(Cl)cc1)COc1cc(Cl)ccc1Cl (stereo not given),5.0,6.8,40.9*,29.9*,-2.0
O=C(CN(c1cccc(C(F)(F)F)c1)S(=O)(=O)c1ccc(Cl)c([N+](=O)[O-])c1)NCc1ccccc1,23.1,14.0,42.9*,-1.3,-0.2
N#Cc1ccc(Nc2nc(-c3ccc(O)cc3O)cs2)cc1C(F)(F)F,.,12.7,40.8*,19.8*,69.9*
N#Cc1ccc(CC(=O)c2ccccc2)[nH]c1=O,.,7.1,.,-0.4,.
CC(C)(C)OC(=O)NCCCCCNC(=O)c1[nH]cnc1C(=O)N[C@@H](Cc1ccccc1)C(=O)OCc1ccccc1,-0.5,-6.0,53.1*,5.2,22.9
COc1cccc(-c2ccc3c(c2)O[C@@H](CN(C)Cc2cncnc2)[C@@H](C)CN([C@H](C)CO)S3(=O)=O)c1,.,0.9,.,-0.9,.

# Screening results as filed in PubChem BioAssay.
